Measurements published in article PMC6146057 (ACS chemical neuroscience, 2018).
Residue numbers refer to the chain shown, from its start. Where two headings read alike, the source gives them in different places.

How the values were obtained:
M1 [1] = target: T1, M1 (Homo sapiens, UniProt P11229); assay: M1 PAM potency at increasing ACh concentration; format: cell-based; details: read-out: M1 PAM potency
T1 sequence (P11229 1-460): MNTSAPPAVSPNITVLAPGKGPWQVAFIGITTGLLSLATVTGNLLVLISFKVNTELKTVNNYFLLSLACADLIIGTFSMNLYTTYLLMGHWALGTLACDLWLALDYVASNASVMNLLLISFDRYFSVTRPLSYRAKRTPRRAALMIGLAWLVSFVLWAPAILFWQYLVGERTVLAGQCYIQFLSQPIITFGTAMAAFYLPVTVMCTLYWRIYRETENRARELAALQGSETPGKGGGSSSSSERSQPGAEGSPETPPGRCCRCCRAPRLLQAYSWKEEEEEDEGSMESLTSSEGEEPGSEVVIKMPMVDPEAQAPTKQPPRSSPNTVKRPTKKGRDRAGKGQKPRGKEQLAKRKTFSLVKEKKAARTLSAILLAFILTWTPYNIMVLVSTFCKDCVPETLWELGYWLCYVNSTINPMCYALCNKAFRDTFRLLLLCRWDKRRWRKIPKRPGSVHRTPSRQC

rat M1 = target: T2, rat M1 (Rattus norvegicus, UniProt P08482); details: reported M1 PAMs with adverse effect liability; cited from earlier work
T2 sequence (P08482 1-460): T1 sequence (P11229 1-460) with A5V, T254S, P309S, R320K, A337G, I413V

mice = details: cited from earlier work
[2] = system: layer V medial prefrontal cortex fEPSPs; details: cited from earlier work
M1 [3] = target: T1, M1; details: cited from earlier work
[4] = system: layer V medial prefrontal cortex fEPSPs; assay: Extracellular field electrophysiology in layer V prelimbic mPFC slices; design: species or system mouse
In short: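 Coronal prelimbic slices (400 μm) recovered in NMDG-HEPES solution (pH 7.3) for 8–10 min at 32 °C, then were perfused with ACSF at 2 mL/min and 30–32 °C. Layer V fEPSPs were evoked from layers II–III (200 μs, 0.05 Hz) or optically in ChR2-injected mice. Compound alone was bath-applied for 20 min. Alternatively, 10 μM compound was applied for 10 min, then with 3 μM OxoM for 10 min. Slope was measured 46–50 min after washout.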

rats [5] = details: cited from earlier work
rats [6] = assay: Contextual fear conditioning, risperidone-induced deficit; format: in vivo, rat; details: 3 mg/kg i.p. alone

Cc1cc2c(cc1Cc1ccc(-c3cocn3)cc1)C(=O)N([C@H]1CCOC[C@@H]1O)C2 [PF-06827443]
EC50 (M1 [1]; ACh concentration increased to EC70): 7 ± 1 nM | EC50 (M1 [1]; very low level of ACh (~EC9)): 40 ± 6 nM | Displacement of [3H]-NMS (rat M1): weak to significant displacement | Seizures in mice (mice; mice): induced seizures in mice | Agonist activity in the mouse PFC [2]: have agonist activity

Cn1cc(-c2ccc(CN3Cc4ncccc4C3=O)c(F)c2)cn1 [VU0453595]
potency at M1 (M1 [3]): low micromolar range

Cn1cc(-c2ccc(Cn3cc(C(=O)N[C@H]4CCCC[C@@H]4O)c4c(F)cc(F)cc43)cn2)cn1 [VU6004256]
Behavioral convulsions and cholinergic AEs (mice; rodents): devoid of behavioral convulsions and cholinergic AEs

C[N+](C)(C)CCOC(N)=O [carbachol, reference compound]
LTD of layer V fEPSPs, agonist alone ([4]; 10 μM, electrically evoked): does not induce a significant long-term depression

COc1ccc(Cn2cc(C(=O)O)c(=O)c3ccccc32)cc1 [compound 1]
Displacement of [3H]-NMS (rat M1): weak to significant displacement

Cc1ccc(Cc2cc3c(=O)n([C@H]4CCCC[C@@H]4O)cnc3c3ccccc23)cn1 [compound 2]
Displacement of [3H]-NMS (rat M1): weak to significant displacement | Behavioral convulsions, Racine scale (mice; mice, develop rapidly and lasted 3 h): 4/5 | Agonist activity in the mouse PFC [2]: have agonist activity | Efficacy in rat novel object recognition (NOR) model (rats [5]): failed to show efficacy

C[N+](C)(C)CC#CCN1CCCC1=O [oxotremorine-M, reference compound]
LTD of layer V fEPSPs, agonist alone ([4]; 3 μM, optical stimulation of ventral hippocampal afferents): does not induce a significant LTD

Cc1nc2n(c(=O)c1CCN1CCC(c3noc4cc(F)ccc34)CC1)CCCC2 [risperidone, reference compound]
Effect on acquisition of contextual fear conditioning (rats [6]): deficits in acquisition of contextual fear conditioning
